{
  "source": "paper PMC2975463",
  "about": "(Biochemistry, 2009)",
  "key": {"Oxidation": {"assay": "Oxidation", "assay_type": "in vitro ADME, rat", "settings": "for enzymatic oxidation in rat liver cytosol: result in words", "how_it_was_run": "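Rat liver cytosol (5 mg/mL) with varied base-adduct concentrations and 0.4% DMSO, prewarmed 5 min at 37 °C, then started with substrate. Etheno-guanine bases: 0.1 M NaOH stocks, 0.8 M potassium phosphate pH 7.6, extracts in 0.1 M NaOH, HPLC-UV at 285 nm. Heptanone base: DMSO stock, room-temperature setup, UV at 300 nm. Km and vmax came from nonlinear one-site binding fits.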"}, "[1]": {"target": "Bovine XO from buttermilk (Bos taurus, UniProt P80457)", "sequence (P80457 whole entry)": "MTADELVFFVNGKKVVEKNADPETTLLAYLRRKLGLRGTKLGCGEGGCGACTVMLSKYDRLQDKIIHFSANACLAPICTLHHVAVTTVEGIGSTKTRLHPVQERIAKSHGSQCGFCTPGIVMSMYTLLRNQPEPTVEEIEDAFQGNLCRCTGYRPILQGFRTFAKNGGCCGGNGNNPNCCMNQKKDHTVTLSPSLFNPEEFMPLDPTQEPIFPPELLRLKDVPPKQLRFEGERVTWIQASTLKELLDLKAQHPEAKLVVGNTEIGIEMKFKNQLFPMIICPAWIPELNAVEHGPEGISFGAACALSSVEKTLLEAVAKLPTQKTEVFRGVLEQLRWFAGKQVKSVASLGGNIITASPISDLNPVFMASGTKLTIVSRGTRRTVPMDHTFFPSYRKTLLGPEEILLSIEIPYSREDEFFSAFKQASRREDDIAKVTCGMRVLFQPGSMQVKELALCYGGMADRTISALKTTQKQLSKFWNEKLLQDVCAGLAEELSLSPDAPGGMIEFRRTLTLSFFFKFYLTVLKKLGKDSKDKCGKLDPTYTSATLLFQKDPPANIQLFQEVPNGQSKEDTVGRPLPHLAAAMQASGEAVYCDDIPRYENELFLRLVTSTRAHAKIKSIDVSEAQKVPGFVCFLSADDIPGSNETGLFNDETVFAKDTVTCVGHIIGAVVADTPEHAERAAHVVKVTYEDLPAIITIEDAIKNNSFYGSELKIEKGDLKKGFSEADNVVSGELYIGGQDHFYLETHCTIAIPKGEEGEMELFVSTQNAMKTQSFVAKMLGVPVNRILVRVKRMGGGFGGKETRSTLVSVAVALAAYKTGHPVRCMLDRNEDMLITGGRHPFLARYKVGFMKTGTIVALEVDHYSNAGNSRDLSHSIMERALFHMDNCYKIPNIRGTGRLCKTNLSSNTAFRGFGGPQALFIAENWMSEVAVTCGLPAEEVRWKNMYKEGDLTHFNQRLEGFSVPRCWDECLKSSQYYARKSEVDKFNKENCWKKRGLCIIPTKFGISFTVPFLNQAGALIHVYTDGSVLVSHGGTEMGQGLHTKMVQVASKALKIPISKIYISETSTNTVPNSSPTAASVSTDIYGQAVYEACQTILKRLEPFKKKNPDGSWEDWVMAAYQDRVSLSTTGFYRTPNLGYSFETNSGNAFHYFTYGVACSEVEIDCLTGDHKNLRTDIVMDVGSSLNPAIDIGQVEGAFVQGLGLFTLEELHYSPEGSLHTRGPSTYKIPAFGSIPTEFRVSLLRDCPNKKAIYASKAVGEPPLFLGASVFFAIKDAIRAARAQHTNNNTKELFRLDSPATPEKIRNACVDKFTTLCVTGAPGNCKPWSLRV", "assay": "Oxidation of 1,N^2-ε-Gua with purified XO", "assay_type": "biochemical", "settings": "for oxidation by purified bovine XO: result in words"}, "[2]": {"assay": "Glycolytic cleavage of 2′-deoxynucleoside adducts in rat liver cytosol", "assay_type": "in vitro ADME", "settings": "result in words", "how_it_was_run": "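Reactions (ice-prepared) contained 5 mg/mL rat liver cytosol, varied adduct concentrations, 0.4% DMSO and 0.1 M potassium phosphate pH 7.4. One etheno-deoxyadenosine adduct was also run in 0.1 M Tris-HCl pH 7.4 without inorganic phosphate. After 5 min at 37 °C, substrate was added to start. Ice-cold methanol stopped reactions; samples were centrifuged at 200000g for 30 min. Supernatants went to reversed-phase HPLC-UV for base formation.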"}, "[3]": {"settings": "oxidation in rat liver cytosol; cited from earlier work"}, "[4]": {"target": "T1, xanthine oxidoreductase (XOR) (Rattus norvegicus, UniProt P22985)", "T1 sequence (P22985 whole entry)": "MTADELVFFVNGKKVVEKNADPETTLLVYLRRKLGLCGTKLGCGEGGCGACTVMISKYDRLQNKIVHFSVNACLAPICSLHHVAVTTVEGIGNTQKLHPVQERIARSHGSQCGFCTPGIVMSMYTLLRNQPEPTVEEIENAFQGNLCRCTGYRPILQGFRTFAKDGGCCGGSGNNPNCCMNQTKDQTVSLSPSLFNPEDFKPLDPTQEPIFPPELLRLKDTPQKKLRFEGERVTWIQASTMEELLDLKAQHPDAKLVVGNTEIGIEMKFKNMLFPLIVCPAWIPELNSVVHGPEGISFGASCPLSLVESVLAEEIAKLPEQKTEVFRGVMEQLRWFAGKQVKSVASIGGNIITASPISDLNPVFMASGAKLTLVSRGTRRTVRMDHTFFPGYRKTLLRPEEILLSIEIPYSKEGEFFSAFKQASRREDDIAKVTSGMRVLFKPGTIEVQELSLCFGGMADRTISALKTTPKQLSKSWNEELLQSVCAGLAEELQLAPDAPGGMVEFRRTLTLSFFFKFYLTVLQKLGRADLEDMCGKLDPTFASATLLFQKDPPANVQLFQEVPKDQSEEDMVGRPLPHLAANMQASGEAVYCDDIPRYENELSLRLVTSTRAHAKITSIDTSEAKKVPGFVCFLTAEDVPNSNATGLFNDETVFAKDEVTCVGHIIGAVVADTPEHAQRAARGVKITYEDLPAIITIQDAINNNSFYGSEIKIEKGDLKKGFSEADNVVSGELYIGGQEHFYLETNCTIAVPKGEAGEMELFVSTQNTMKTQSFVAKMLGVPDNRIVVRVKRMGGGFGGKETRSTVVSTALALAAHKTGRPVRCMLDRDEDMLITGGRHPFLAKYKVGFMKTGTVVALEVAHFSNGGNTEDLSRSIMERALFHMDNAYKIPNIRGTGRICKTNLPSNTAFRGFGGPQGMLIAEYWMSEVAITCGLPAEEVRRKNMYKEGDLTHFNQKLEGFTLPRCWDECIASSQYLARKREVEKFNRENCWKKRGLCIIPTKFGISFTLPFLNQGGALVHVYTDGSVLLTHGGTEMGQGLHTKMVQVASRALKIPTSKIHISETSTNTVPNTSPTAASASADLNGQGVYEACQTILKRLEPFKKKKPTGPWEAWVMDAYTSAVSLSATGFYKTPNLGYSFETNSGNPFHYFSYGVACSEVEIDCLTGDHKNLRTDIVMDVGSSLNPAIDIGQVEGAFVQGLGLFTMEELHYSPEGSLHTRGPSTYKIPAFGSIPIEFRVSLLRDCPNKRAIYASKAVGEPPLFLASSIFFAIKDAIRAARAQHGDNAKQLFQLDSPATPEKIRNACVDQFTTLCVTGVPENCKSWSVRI", "assay_type": "biochemical", "settings": "co-incubation in rat liver cytosol, result in words", "how_it_was_run": "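Rat liver cytosol (5 mg/mL final) in 0.1 M potassium phosphate (pH 7.4) with 0.4% DMSO, co-incubated with inhibitors. Substrate stock was in DMSO, and mixes were prepared at room temperature. Reactions were equilibrated 5 min at 37 °C and started by adding substrate. Extracts were dissolved in methanol for C18 HPLC (formic acid water/methanol gradient) with UV at 300 nm.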"}, "[5]": {"target": "T1, xanthine oxidoreductase (XOR)", "assay": "Effect of XOR and AO inhibitors on 1,N^2-ε-Gua oxidation in rat liver cytosol", "assay_type": "biochemical", "settings": "result in words", "how_it_was_run": "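Rat liver cytosol (5 mg/mL final) in 0.8 M potassium phosphate (pH 7.6) with 0.4% DMSO. Substrate stock was in 0.1 M NaOH; 84 μM substrate was used with increasing inhibitor concentrations. Mixes were prepared on ice, equilibrated 5 min at 37 °C, and started by adding substrate. Extracts were taken up in 0.1 M NaOH for reversed-phase HPLC-UV (285 nm). IC50 was fitted by nonlinear regression (one-site competition).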"}, "[6]": {"target": "T2, purine nucleoside phosphorylase (PNP) (Homo sapiens, UniProt P00491)", "T2 sequence (P00491 1-289)": "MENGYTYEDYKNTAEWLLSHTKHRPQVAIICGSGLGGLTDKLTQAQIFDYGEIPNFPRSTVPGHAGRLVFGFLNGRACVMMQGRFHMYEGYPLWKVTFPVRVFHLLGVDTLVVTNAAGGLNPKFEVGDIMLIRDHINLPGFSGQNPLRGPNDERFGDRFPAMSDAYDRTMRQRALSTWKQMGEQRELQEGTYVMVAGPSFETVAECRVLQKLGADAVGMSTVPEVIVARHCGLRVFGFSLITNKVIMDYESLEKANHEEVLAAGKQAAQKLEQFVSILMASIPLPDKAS", "assay": "Incubations of 1,N^6-ε-dA and dIno with purified human PNP", "assay_type": "biochemical", "settings": "dIno versus 1,N^6-ε-dA"}},
  "note": "“Also recorded” adds a separate entry of the source. Where two headings read alike, the source gives them in different places.",
  "data": [
    {"compound": "1,N^6-ethenoadenine [1,N^6-ε-Ade]", "values": [
      {"measurement": "enzymatic oxidation in rat liver cytosol", "setting": "Oxidation", "result": "neither was found to be oxidized"}
    ]},
    {"compound": "3,N^4-ethenocytosine [3,N^4-ε-Cyt]", "values": [
      {"measurement": "enzymatic oxidation in rat liver cytosol", "setting": "Oxidation", "result": "neither was found to be oxidized"}
    ]},
    {"compound": "7-(2-oxoheptyl)-1,N^2-ethenoguanine [heptanone-1,N^2-ε-Gua]", "values": [
      {"measurement": "enzymatic oxidation in rat liver cytosol", "setting": "Oxidation", "result": "substrates for enzymatic oxidation"}
    ]},
    {"compound": "O=c1c2[nH]cnc2nc2[nH]ccn12", "note": "[1,N^2-ε-Gua, 1,N^2-ethenoguanine]", "values": [
      {"measurement": "vmax", "setting": "[1]; consumption of 1,N^2-ε-Gua by XOR purified from bovine milk, Figure 3 legend", "result": "10.1 μmol min^−1 (mg of XOR)^−1"},
      {"measurement": "vmax", "setting": "[1]; consumption of 1,N^2-ε-Gua by purified bovine XO", "result": "10.1 μmol min^−1 (mg of XO)^−1"},
      {"measurement": "oxidation by purified bovine XO", "setting": "[1]", "result": "readily consumed"},
      {"measurement": "vmax", "setting": "Oxidation; oxidation in rat liver cytosol, unit of the text", "result": 105, "unit": "pmol/min/mg"},
      {"measurement": "vmax", "setting": "Oxidation; oxidation of substrate in rat liver cytosol, unit of Table 1", "result": 105000, "unit": "pmol/min/mg"},
      {"measurement": "Km", "setting": "Oxidation; rat, rat liver cytosol, pH 7.6", "result": 84, "unit": "µM"},
      {"measurement": "enzymatic oxidation in rat liver cytosol", "setting": "Oxidation", "result": "substrates for enzymatic oxidation"}
    ]},
    {"compound": "OC[C@H]1O[C@@H](n2cnc3c2ncn2ccnc32)[C@H](O)[C@@H]1O", "note": "[1,N^6-ε-adenosine]", "values": [
      {"measurement": "glycolytic cleavage in rat liver cytosol", "setting": "[2]", "result": "Identical observations"}
    ]},
    {"compound": "O=c1ccn2c(=O)c3[nH]cnc3nc2[nH]1", "note": "[6-oxo-M1G]", "values": [
      {"measurement": "Km", "setting": "[3]", "result": 210, "unit": "µM"},
      {"measurement": "vmax", "setting": "[3]", "result": 257, "unit": "nmol/min/mg"}
    ]},
    {"compound": "O=c1nc2[nH]ccn2c2nc[nH]c12", "note": "[N^2,3-ε-Gua, N^2,3-ethenoguanine]", "values": [
      {"measurement": "oxidation by purified bovine XO", "setting": "[1]", "result": "did not result in oxidative metabolism"},
      {"measurement": "enzymatic oxidation in rat liver cytosol", "setting": "Oxidation", "result": "did not result in oxidative metabolism"}
    ]},
    {"compound": "O=c1c2[nH]cnc2nc2n1CCCN2", "note": "[PGua, 1,N^2-propanoguanine]", "values": [
      {"measurement": "enzymatic oxidation in rat liver cytosol", "setting": "Oxidation", "result": "not oxidized"}
    ]},
    {"compound": "Oc1ncnc2[nH]ncc12", "note": "[allopurinol]", "values": [
      {"measurement": "inhibition of heptanone-1,N^2-ε-Gua oxidation", "setting": "[4]", "result": "inhibited oxidation"},
      {"measurement": "inhibition of 1,N^2-ε-Gua metabolite production", "setting": "[5]", "result": "inhibited; also recorded: complete inhibition"}
    ]},
    {"compound": "OC[C@H]1O[C@@H](n2cnc3c(O)ncnc32)C[C@@H]1O", "note": "[dIno, 2′-deoxyinosine]", "values": [
      {"measurement": "efficiency of turnover relative to 1,N^6-ε-dA", "setting": "[6]", "result": "approximately 57 fold"}
    ]}
  ]
}
